A selection: hits, their analogues and other compounds. The true share with any hit is near 3.1%.
ERAP1 inh = human ERAP1 aminopeptidase inhibitors, primary screen, biochemical, single point, plate reader | recombinant ERAP1, Leu-AMC fluorescence, 60 min | hit rate 0.15% among 340,000 | inhibition, % at 10.7 µM | AID 652197, 2013;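 active = mean replicate inhibition of at least 30%, or all replicates individually reaching that 30% level; inactive = mean below 30% and not every replicate reaching it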
CFTR F508del cor = F508del CFTR correction, initial screen, CFBE line, single point; CFBE cells, YFP halide quenching; stimulated with forskolin plus potentiator P3; % fluorescence drop versus neutral controls; activity (quench increase), % at 7.58 µM; hit rate 0.36% among 350,000;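 active = mean added fluorescence quench of at least 8% versus neutral control, with both replicates also reaching 8%; inconclusive = only one of the mean or replicate conditions met; inactive = mean below 8% and not both replicates reaching 8%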;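 note: cells transiently co-express mutant CFTR-F508del with the halide-sensitive YFP; corrector assay measuring rescue of mutant channel to the surface after 24 h compound exposure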
SIRT5 block = SIRT5 desuccinylase inhibitors, primary screen, biochemical, fluorescence imaging, single point, set 5 | NAD-dependent protein deacylase sirtuin-5, mitochondrial (Homo sapiens), Q9NXA8 | Purified SirT5, succinyl-peptide AMC, trypsin-coupled fluorescence | inhibition, % at 15 µM | hit rate 1.1% among 330,000 | AID 652115, 2013; in the data active = inhibition above about 15%; inconclusive = no clear call, values can overlap the other calls
Target sequence (Q9NXA8 whole entry, looked up): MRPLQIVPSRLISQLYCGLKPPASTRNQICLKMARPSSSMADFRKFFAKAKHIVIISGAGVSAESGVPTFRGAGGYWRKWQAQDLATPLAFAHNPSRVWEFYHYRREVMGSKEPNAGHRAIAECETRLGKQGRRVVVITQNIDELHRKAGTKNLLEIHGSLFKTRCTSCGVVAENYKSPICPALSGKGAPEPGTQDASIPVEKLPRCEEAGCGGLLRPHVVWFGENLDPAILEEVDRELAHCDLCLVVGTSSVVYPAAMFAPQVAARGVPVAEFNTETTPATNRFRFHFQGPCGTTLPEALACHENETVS
Ecoli rRNA inh = reduced GFP signal of wild-type E. coli, primary screen, bacterial rRNA inhibitor project, GFP/RFP fluorescence, OD600, single point | GFP signal change (wild-type ribosome), % (test concentration not listed) | E. coli WT GFP vs humanized-ribosome RFP mutants, 24 h; stronger effect = lower value; DMSO median 0, no signal -100 | hit rate 1.6% among 350,000;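 active = significant combined selectivity score with lowered wild-type GFP, culture density cut under 30%, mutant RFP and density less affected; inactive = any of these conditions unmet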
S100A4 MyoIIA = inhibitors of S100A4-myosin IIA peptide binding, primary screen, biochemical, fluorescence polarization, TAMRA-MyoIIA peptide; hit rate 0.14% among 360,000; Protein S100-A4 (Homo sapiens), P26447; inhibition, % at 10.7 µM;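 active = mean inhibition of at least 70% across replicates, with every replicate also reaching that level; inconclusive = mean inhibition reaches 70% but some replicates fall short; inactive = mean inhibition below 70%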
Target sequence (P26447 whole entry, looked up): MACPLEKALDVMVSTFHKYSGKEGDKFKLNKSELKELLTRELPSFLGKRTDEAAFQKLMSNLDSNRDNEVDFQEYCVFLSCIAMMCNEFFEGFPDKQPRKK
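incubation = readout 5 min after mixing, signal stable up to 60 min | system = S100A4 monomer protein | buffer or medium = HEPES pH 7.2 with CaCl2, KCl, NaCl, DTT, Triton | benchmarks = neutral control DMSO, positive control TFP | also added = fluorescent myosin IIA peptide, 5 nM | compound dosing = one concentration per compound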
Numbers stand for hits; . = inactive; ? = inconclusive; / = no result given; ! = a repeat was not active.

SMILES	ERAP1 inh	CFTR F508del cor	SIRT5 block	Ecoli rRNA inh	S100A4 MyoIIA
COc1ccc(C(=O)N2CCN(S(=O)(=O)c3ccc(C)cc3)CC2)cc1S(=O)(=O)N1CCOCC1	/	.	20	.	.
CN1CCN(C(=O)C[C@H]2C[C@H]3c4cc(NC(=O)C5CCOCC5)ccc4O[C@H]3[C@H](CO)O2)CC1	.	.	.	.	.
Oc1ccc(-c2csc(-c3cccnc3)n2)cc1O	.	.	.	.	.
Cc1cc(C)c(O)c(-c2cc(C(=O)NCCc3ccc(S(N)(=O)=O)cc3)[nH]n2)c1	.	.	.	-33	.
CCOc1ccc(OCc2cccc(C(=O)O)c2)cc1	.	.	.	-24	.
CC(C)C#Cc1ccc([C@@H]2[C@H](CO)N3C(=O)CN(C(=O)C4CCCCC4)C[C@@H]23)cc1	.	.	24	.	.
Clc1ccccc1-c1nc2nc3ccccc3nc2n1-c1ccc2c(c1)OCO2	.	.	.	-26	.
CCN(CC)CC(=O)N1CCCC(C(=O)c2ccccc2OC)C1 (stereo not given)	.	.	.	.	.
CC(=O)n1cc(/C=N/NC(=O)c2ccccc2O)c2ccccc21	.	.	.	-25.4	.
COc1ccc(C2=Nc3ccccc3NC(=O)C2N(C(=O)c2ccnc3ccccc23)c2ccccc2)cc1 (stereo not given)	.	.	.	-21	.
COc1ccccc1C1CC(=O)Nc2cc3c(cc21)OCCO3 (stereo not given)	.	11	.	.	.
CN(C)C(=O)[C@@]1(Cc2ccccc2)COC(c2ccc(OCCCO)cc2)=N1	.	.	.	/	.
COC(=O)N/N=C/c1cn(Cc2ccc(Cl)cc2Cl)c2ccccc12	.	.	20	-28	.
CO[C@H]1CN(C)C(=O)c2ccc(NC(C)=O)cc2OC[C@@H](C)N(C(=O)c2ccccc2F)C[C@@H]1C	/	.	/	.	/
Cc1c(NC(=S)N/N=C/c2cc([N+](=O)[O-])ccc2O)c(=O)n(-c2ccccc2)n1C	.	.	.	-22	.
CCCS(=O)(=O)c1c(S(=O)(=O)CCC)c2c(N)cccn2c1C(=O)c1ccc(OC)cc1	.	.	16	.	.
CCN1CCCC1CNS(=O)(=O)c1ccc(F)c(Cl)c1 (stereo not given)	.	.	.	.	.
C[C@@H]1CN([C@@H](C)CO)C(=O)c2cccc(NC(=O)c3nc4ccccc4s3)c2O[C@H]1CN(C)Cc1ccc(C(F)(F)F)cc1	.	.	22	.	.
C[C@@H]1CN([C@@H](C)CO)C(=O)c2cc(C#CC3CC3)cnc2O[C@H]1CN(C)C(=O)Nc1ccccc1	.	.	.	.	.
C[C@@H](NC(=O)[C@H]1[C@H](CO)[C@H]2Cn3c(ccc(C4=CCCC4)c3=O)[C@@H]1N2C(=O)C1CC1)c1ccccc1	.	.	.	.	.
CO[C@H]1CN(C)C(=O)c2ccc(NS(=O)(=O)c3cn(C)cn3)cc2OC[C@H](C)N(Cc2cccc(F)c2)C[C@H]1C	.	.	.	.	.
CCC(=O)Nc1ccc2c(c1)OC[C@H](C)N(C(=O)CN(C)C)C[C@@H](C)[C@@H](OC)CN(C)C2=O	.	.	.	.	.
COc1ccc2nc(NNC(=O)COc3ccccc3)sc2c1	.	.	.	.	.
C[C@@H]1CCCCO[C@@H](CN(C)C(=O)c2ccncc2)[C@@H](C)CN([C@H](C)CO)C(=O)c2cc(NS(=O)(=O)c3cn(C)cn3)ccc2O1	.	.	.	.	.
CCC(=O)Nc1ccc2c(c1)OC[C@@H](C)N(C(=O)CN(C)C)C[C@@H](C)[C@@H](OC)CN(C)C2=O	.	.	.	.	.
SMILES	ERAP1 inh	CFTR F508del cor	SIRT5 block	Ecoli rRNA inh	S100A4 MyoIIA
CCCCOc1ccc(S(=O)(=O)NNC(=O)c2cc3ccccc3o2)cc1	.	.	30.6	.	.
O=S(=O)(c1ccc(F)cc1)N1CCCCN2[C@H](C1)[C@@H](c1ccc(C#CC3CCCC3)cc1)[C@@H]2CO	.	.	.	/	.
C[C@@H]1CN([C@@H](C)CO)C(=O)c2cc(NC(=O)CCCN(C)C)ccc2O[C@H]1CN(C)Cc1ccc(Oc2ccccc2)cc1	.	.	.	.	.
CC/C(O)=C1\C(=O)CCCC1=NCCc1c(C)[nH]c2ccc(C)cc12	.	.	.	.	.
C[C@H](CO)N1C[C@H](C)[C@@H](CN(C)CC2CCCCC2)Oc2c(NS(=O)(=O)c3ccc(F)cc3)cccc2C1=O	.	.	26.8!	.	.
CS(=O)(=O)N(CC(=O)N1CCCC1)c1ccc(F)cc1	.	.	/	.	.
COc1cccc2nc3c(C(=O)NCCN(C)C)cccc3cc12	.	.	.	.	.
C[C@H](CO)N1C[C@H](C)[C@@H](CN(C)CC2CC2)Oc2c(NC(=O)Cc3ccccc3)cccc2C1=O	.	.	25.1	.	.
CCCNC(=O)N1C[C@H](O)COC[C@@H]2O[C@@H](CC(=O)NCCCN3CCOCC3)CC[C@H]21	.	.	.	.	107!
C[C@H](NC(=O)C[C@H]1CC[C@H]2[C@@H](COC[C@H](O)CN2C(=O)Nc2ccccc2)O1)c1ccccc1	43	.	.	.	.
Cc1ccc(C2NC(=O)c3ccccc3N2)c(C)c1 (stereo not given)	.	11	/	.	.
O=C(C[C@@H]1CC[C@H]2[C@@H](COC[C@H](O)CN2C(=O)Nc2cc(Cl)cc(Cl)c2)O1)N1CCOCC1	.	.	.	-28.5	.
COc1ccc(NC(=O)/C(C#N)=C\c2ccc(N3CCOCC3)o2)cc1	.	.	.	.	.
Nc1ccc(C(=O)O)c(O)c1	.	.	15!	.	.
CN1CCN(C(=O)C[C@@H]2CC[C@H]3[C@@H](COC[C@H](O)CN3C(=O)Nc3ccc(Cl)cc3)O2)CC1	.	.	.	-33.8	.
COc1cc(CNc2ncc(-c3ccc(Br)cc3)n2C)cc(OC)c1OC	.	.	.	-19	.
O=C(C[C@@H]1CC[C@@H]2[C@H](COC[C@H](O)CN2C(=O)Nc2cc(Cl)cc(Cl)c2)O1)NCC1CC1	.	.	.	.	.
